For one compound, Ratio EC50, Activity and EC50 results are on record in ChEMBL document CHEMBL3351394 (J Med Chem, 2014).

Molecules are shown by their SMILES.

Test [1] is filed under the species Homo sapiens. The test can be described thus: Selectivity index, ratio of EC50 for GAL4-tagged PPARdelta (unknown origin) to EC50 for human FXR.
Test [2] deals with T1, Bile acid receptor (Homo sapiens) (UniProt Q96RI1).
T1 sequence (whole entry): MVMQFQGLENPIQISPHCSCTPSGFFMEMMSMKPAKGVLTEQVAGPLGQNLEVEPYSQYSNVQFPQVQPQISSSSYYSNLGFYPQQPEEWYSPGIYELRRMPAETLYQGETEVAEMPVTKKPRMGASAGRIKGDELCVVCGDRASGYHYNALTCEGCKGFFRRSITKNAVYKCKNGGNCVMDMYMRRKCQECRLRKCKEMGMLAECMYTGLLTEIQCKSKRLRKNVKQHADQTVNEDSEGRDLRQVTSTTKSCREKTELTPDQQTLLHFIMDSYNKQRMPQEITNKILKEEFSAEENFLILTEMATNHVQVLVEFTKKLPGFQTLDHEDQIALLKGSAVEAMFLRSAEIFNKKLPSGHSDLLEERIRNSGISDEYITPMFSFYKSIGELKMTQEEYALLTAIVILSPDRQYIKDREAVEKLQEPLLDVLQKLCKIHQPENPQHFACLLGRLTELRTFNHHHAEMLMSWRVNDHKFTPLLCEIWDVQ
Put plainly: Agonist activity at FXR in human HepG2 cells assessed as induction of OSTalpha mrNA expression at 3 uM by quantitative PCR method. It counts as cell-based. In outline: (§1)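 HepG2 cells were seeded at 2 × 10⁶ per well. After 24 h they were switched to MEM with 1% charcoal-stripped FCS, and 24 h later dosed with compound (0.1, 0.3, 1, 3, 10 μM; 0.1% DMSO final) for 24 h. Total RNA was reverse transcribed and analysed by qPCR, GAPDH-normalized, ΔΔCt method. Samples were run in duplicate in ≥4 independent experiments.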

In test [3] the target is T1, Bile acid receptor (Homo sapiens). Put plainly: Agonist activity at FXR in human HepG2 cells assessed as induction of IBABP mrNA expression at 10 uM by quantitative PCR method. It counts as cell-based.
Test [4] is filed under the species Homo sapiens. The test can be described thus: Selectivity index, ratio of EC50 for human TGR5 to EC50 for human FXR.
For test [5], the target named is T2, Peroxisome proliferator-activated receptor delta (Homo sapiens, UniProt Q03181).
T2 sequence (Q03181 whole entry): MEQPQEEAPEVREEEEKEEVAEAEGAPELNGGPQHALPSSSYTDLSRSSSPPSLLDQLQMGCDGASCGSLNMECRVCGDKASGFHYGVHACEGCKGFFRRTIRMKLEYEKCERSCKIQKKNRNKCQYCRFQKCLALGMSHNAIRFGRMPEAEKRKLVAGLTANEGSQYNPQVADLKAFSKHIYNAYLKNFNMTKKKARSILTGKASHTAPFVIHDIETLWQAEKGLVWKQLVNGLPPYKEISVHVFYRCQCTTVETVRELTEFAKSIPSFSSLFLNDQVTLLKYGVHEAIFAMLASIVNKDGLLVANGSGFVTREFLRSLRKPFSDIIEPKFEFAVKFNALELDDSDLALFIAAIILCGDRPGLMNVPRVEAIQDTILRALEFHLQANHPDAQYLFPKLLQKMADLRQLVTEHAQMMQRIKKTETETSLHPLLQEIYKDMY
Put plainly: Activity at GAL4-tagged PPARdelta (unknown origin) expressed in COS7 cells assessed as receptor transactivation by luciferase reporter gene assay. It is filed as cell-based, COS-7. A digest of the protocol:
(§2)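 Each PPAR subtype was tested as a Gal4 fusion carrying the human hinge region and LBD (cDNA from human monocytes) in transiently transfected COS-7 cells (Lipofectamine LTX), with a pFR-Luc reporter and pRL-SV40 for normalization. Compound in 0.1% DMSO was added 5 h post-transfection and incubated overnight. Firefly/renilla RLU was scaled to 1 μM GW7647 (α), L165,041 (δ) or pioglitazone (γ).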
In general terms: In a reporter assay the amount or activity of a reporter protein is the signal.

Test [6] deals with T1, Bile acid receptor (Homo sapiens). The test can be described thus: Agonist activity at FXR in human HepG2 cells assessed as induction of OSTalpha mrNA expression at 1 uM by quantitative PCR method. It counts as cell-based. In outline: as §1
Test [7] has the same target. Put plainly: Agonist activity at FXR in human HepG2 cells assessed as induction of OSTalpha mrNA expression at 0.1 uM by quantitative PCR method. It is filed as cell-based. A digest of the protocol: as §1
The target is the same in test [8]. The test can be described thus: Agonist activity at FXR in human HepG2 cells assessed as induction of OSTalpha mrNA expression at 0.3 uM by quantitative PCR method. It counts as cell-based. In outline:
as §1

For test [9] the target is unchanged. Put plainly: Agonist activity at FXR in human HepG2 cells assessed as induction of IBABP mrNA expression at 3 uM by quantitative PCR method. It counts as cell-based.
Test [10] concerns the target T3, Peroxisome proliferator-activated receptor alpha (Homo sapiens, UniProt Q07869).
T3 sequence (Q07869 whole entry): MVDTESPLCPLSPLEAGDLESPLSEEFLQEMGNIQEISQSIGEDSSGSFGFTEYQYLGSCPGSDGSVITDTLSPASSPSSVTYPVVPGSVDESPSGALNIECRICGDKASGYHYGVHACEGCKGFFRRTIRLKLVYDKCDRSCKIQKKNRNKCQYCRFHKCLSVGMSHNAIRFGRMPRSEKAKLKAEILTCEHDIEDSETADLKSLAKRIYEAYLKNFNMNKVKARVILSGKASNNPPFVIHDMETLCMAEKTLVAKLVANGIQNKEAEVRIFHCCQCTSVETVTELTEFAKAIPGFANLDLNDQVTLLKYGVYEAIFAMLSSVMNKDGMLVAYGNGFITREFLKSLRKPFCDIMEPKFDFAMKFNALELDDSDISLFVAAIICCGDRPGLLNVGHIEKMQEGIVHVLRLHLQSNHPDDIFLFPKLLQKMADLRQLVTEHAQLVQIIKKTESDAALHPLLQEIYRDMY
Put plainly: Activity at GAL4-tagged PPARalpha (unknown origin) expressed in COS7 cells assessed as receptor transactivation by luciferase reporter gene assay. It is filed as cell-based, COS-7. In outline:
as §2

The target of test [11] is T1, Bile acid receptor (Homo sapiens). The test can be described thus: Agonist activity at FXR in human HepG2 cells assessed as induction of CYP7A1 mrNA expression at 0.3 uM by quantitative PCR method. It is filed as cell-based. In outline: as §1
Test [12] shares this target. The test can be described thus: Agonist activity at FXR in human HepG2 cells assessed as induction of CYP7A1 mrNA expression at 10 uM by quantitative PCR method. It is filed as cell-based. In outline:
as §1

For test [13] the target is unchanged. Put plainly: Agonist activity at FXR in human HepG2 cells assessed as induction of SHP mrNA expression at 10 uM by quantitative PCR method. It counts as cell-based. A digest of the protocol:
as §1

The target is the same in test [14]. The test can be described thus: Agonist activity at FXR in human HepG2 cells assessed as induction of SHP mrNA expression at 0.1 uM by quantitative PCR method. It counts as cell-based. In outline:
as §1

The target is the same in test [15]. The test can be described thus: Agonist activity at FXR in human HepG2 cells assessed as induction of BSEP mrNA expression at 0.1 uM by quantitative PCR method. It counts as cell-based. A digest of the protocol: as §1
The target is the same in test [16]. The test can be described thus: Agonist activity at FXR in human HepG2 cells assessed as induction of SHP mrNA expression at 1 uM by quantitative PCR method. It counts as cell-based. A digest of the protocol:
as §1

Test [17] shares this target. The test can be described thus: Agonist activity at FXR in human HepG2 cells assessed as induction of BSEP mrNA expression at 10 uM by quantitative PCR method. It is filed as cell-based. A digest of the protocol:
as §1

Test [18] shares this target. Put plainly: Agonist activity at FXR in human HepG2 cells assessed as induction of SHP mrNA expression at 0.3 uM by quantitative PCR method. It is filed as cell-based. A digest of the protocol: as §1

In general, EC50 refers to the midpoint of the concentration-response curve. For the compound `COc1ccc(C(=O)Nc2cccc(C(=O)O)c2)c(NC(=O)c2ccc(C(C)(C)C)cc2)c1`, the Ratio EC50 in the test listed under Homo sapiens [1] and in the test listed under Homo sapiens [4] was above 1000 in each case. Moreover, the Activity in test [2] is 149%; in test [3], 144%; in [6], 140%; in test [7], 151%; in test [8], 198%; in test [9], 168%. Besides, the Activity stood at 59% in [11]; 57% in [12]; 214% in test [13]; 239% in [14]; 294% in test [15]; 181% in [16]. The Activity amounted to 308% in test [17] and 247% in [18]. The EC50 in [5] is 3 µM; in test [10], above 10 µM.
